In the M2OR odorant receptor database:

Assays:
Conditions in all cases: stereoisomer not certain
[1] = target: T1, OR10H4 (Homo sapiens) (UniProt Q8NGA5)
T1 sequence (whole entry): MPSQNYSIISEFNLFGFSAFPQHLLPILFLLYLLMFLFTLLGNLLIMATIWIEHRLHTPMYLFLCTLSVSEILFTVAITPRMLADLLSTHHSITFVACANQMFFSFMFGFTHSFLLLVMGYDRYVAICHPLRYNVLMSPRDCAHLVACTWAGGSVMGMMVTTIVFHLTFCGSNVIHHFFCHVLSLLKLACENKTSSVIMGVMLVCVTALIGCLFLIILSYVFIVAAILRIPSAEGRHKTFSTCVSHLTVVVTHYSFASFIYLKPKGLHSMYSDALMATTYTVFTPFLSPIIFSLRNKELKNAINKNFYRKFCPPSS
Summary of the method: (§1)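 Transient luciferase assays in mammalian cell lines were common, though methods varied by source. The values come from published papers and their supplementary material, with extra details from the original authors when needed. Responsive refers to a measured signal the original authors judged statistically different from baseline, and non-responsive (inactive) to the remainder.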

[2] = target: T2, OR10H5 (Homo sapiens) (UniProt Q8NGA6)
T2 sequence (whole entry): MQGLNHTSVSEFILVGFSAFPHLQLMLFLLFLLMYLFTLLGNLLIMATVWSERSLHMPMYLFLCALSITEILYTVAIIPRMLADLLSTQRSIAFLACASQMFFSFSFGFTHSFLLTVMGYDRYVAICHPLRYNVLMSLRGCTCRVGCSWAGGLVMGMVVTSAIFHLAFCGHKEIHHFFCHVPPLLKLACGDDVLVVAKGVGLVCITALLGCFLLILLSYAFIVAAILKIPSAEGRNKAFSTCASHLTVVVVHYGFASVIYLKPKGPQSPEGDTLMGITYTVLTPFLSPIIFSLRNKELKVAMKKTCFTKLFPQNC
Summary of the method: as §1

[3] = target: T3, OR10J1 (Homo sapiens) (UniProt P30954)
T3 sequence (whole entry): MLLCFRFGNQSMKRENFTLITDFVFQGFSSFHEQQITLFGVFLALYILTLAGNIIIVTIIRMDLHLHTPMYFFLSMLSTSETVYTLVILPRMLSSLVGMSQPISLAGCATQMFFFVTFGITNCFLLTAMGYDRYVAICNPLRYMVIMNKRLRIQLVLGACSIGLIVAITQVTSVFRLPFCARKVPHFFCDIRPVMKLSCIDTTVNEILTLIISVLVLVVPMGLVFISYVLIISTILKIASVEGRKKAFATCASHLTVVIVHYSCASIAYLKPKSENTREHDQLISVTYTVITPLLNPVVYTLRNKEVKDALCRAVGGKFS
Summary of the method: as §1

[4] = target: T4, OR10J3 (Homo sapiens) (UniProt Q5JRS4)
T4 sequence (whole entry): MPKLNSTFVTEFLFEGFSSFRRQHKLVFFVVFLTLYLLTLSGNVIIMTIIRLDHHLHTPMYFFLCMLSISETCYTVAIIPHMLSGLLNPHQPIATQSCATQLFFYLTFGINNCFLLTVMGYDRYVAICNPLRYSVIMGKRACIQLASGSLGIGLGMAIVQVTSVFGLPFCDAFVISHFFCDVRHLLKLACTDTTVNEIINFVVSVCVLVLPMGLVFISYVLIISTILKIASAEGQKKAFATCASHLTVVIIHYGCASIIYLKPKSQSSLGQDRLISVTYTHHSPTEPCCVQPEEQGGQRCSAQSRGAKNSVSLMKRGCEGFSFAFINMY
Summary of the method: as §1

[5] = target: T5, OR10J5 (Homo sapiens) (UniProt Q8NHC4)
T5 sequence (whole entry): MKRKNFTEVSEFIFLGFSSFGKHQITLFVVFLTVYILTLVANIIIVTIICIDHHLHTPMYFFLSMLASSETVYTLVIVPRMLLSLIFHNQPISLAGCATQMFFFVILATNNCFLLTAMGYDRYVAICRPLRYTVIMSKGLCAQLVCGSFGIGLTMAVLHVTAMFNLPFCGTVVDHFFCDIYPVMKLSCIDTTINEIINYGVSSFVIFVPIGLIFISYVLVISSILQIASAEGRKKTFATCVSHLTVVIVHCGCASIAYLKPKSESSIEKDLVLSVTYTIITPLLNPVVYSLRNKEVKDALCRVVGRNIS
Summary of the method: as §1

[6] = target: T6, OR10K1 (Homo sapiens) (UniProt Q8NGX5)
T6 sequence (whole entry): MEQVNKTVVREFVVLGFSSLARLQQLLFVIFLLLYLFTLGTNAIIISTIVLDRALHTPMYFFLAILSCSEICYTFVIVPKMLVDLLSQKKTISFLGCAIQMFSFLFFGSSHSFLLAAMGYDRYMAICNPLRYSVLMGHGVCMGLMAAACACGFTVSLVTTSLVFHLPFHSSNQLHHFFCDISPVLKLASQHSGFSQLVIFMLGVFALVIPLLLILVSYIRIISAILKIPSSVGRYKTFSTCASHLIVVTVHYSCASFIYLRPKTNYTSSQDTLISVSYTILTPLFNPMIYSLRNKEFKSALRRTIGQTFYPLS
Summary of the method: as §1

[7] = target: T7, OR10P1 (Homo sapiens) (UniProt Q8NGE3)
T7 sequence (whole entry): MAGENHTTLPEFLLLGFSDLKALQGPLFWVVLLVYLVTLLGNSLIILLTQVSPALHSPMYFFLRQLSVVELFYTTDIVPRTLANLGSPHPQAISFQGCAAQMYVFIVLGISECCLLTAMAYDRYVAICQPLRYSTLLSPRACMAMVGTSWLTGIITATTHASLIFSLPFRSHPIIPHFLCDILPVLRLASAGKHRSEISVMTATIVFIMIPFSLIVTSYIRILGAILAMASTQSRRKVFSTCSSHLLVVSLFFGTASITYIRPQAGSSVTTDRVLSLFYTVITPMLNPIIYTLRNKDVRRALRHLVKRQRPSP
Summary of the method: as §1

[8] = target: T8, OR10Q1 (Homo sapiens) (UniProt Q8NGQ4)
T8 sequence (whole entry): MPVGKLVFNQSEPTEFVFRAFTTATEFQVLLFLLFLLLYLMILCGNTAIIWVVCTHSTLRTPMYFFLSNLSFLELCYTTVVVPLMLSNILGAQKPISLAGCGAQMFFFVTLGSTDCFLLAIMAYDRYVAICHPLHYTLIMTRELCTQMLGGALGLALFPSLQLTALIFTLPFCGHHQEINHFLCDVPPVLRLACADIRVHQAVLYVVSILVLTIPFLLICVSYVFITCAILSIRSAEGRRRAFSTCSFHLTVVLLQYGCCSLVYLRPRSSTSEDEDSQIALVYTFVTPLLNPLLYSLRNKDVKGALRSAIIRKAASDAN
Summary of the method: as §1

[9] = target: T9, OR10R2 (Homo sapiens) (UniProt Q8NGX6)
T9 sequence (whole entry): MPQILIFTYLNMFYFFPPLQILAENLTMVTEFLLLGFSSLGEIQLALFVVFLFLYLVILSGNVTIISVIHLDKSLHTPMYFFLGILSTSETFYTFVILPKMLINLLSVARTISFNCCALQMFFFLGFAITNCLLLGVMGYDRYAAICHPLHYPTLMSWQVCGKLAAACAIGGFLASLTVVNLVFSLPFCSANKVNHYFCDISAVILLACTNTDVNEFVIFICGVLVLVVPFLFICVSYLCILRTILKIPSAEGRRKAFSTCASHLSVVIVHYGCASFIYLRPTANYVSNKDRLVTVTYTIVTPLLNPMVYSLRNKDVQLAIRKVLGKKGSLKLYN
Summary of the method: as §1

[10] = target: T10, OR10S1 (Homo sapiens) (UniProt Q8NGN2)
T10 sequence (whole entry): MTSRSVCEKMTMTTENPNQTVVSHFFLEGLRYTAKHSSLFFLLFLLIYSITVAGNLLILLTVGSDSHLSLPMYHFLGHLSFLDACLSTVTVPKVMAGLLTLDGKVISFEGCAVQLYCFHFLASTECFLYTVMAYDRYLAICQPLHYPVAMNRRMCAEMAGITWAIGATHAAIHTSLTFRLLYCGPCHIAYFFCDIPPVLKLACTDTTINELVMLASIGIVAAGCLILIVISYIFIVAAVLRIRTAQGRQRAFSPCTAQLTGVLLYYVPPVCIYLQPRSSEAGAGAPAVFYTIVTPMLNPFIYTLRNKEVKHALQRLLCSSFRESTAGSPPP
Summary of the method: as §1

[11] = target: T11, OR10T2 (Homo sapiens) (UniProt Q8NGX3)
T11 sequence (whole entry): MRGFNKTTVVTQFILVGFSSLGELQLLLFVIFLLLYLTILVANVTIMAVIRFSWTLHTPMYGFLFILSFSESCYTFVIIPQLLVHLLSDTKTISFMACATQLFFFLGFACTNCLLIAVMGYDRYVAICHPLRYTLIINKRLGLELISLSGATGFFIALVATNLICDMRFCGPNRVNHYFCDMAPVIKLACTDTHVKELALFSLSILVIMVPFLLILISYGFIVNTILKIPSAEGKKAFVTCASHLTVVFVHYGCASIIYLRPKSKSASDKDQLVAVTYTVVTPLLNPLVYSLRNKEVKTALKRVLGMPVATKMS
Summary of the method: as §1

[12] = target: T12, OR10V1 (Homo sapiens) (UniProt Q8NGI7)
T12 sequence (whole entry): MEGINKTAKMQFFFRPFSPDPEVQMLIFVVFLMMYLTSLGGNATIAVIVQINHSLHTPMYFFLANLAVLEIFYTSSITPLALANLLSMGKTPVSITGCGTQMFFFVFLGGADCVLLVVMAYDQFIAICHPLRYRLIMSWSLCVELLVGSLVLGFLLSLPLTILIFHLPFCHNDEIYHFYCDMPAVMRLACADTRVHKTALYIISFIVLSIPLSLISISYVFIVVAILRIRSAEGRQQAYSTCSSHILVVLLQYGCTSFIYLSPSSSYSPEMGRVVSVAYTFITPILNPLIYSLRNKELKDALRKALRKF
Summary of the method: as §1

[13] = target: T13, OR10W1 (Homo sapiens) (UniProt Q8NGF6)
T13 sequence (whole entry): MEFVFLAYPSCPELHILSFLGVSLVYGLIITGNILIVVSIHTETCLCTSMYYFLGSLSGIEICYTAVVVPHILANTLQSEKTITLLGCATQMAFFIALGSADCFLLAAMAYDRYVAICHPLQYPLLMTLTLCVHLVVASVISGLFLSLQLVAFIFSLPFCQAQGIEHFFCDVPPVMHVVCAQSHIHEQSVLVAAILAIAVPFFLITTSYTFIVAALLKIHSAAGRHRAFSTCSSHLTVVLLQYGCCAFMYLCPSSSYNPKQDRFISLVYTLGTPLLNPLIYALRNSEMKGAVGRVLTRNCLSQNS
Summary of the method: as §1

[14] = target: T14, OR10X1 (Homo sapiens) (UniProt Q8NGY0)
T14 sequence (whole entry): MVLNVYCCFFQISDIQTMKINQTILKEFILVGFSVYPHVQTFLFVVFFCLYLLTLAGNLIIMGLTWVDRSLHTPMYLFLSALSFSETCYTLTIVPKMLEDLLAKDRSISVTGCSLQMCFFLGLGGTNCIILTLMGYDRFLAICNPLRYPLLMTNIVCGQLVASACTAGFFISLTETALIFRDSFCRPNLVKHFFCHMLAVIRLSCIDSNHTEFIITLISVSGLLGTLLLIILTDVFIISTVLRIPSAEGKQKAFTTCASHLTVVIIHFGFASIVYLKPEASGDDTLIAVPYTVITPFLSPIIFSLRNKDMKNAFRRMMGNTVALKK
Summary of the method: as §1

[15] = target: T15, OR10Z1 (Homo sapiens) (UniProt Q8NGY1)
T15 sequence (whole entry): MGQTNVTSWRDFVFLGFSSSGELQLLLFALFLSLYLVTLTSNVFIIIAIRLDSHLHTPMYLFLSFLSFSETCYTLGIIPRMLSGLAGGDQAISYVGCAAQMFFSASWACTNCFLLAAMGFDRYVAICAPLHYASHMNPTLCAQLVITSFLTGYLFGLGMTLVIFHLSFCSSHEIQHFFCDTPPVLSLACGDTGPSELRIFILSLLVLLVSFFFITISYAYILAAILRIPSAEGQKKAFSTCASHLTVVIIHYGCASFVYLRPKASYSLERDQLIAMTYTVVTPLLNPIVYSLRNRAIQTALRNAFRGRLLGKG
Summary of the method: as §1

[16] = target: T16, OR11A1 (Homo sapiens) (UniProt Q9GZK7)
T16 sequence (whole entry): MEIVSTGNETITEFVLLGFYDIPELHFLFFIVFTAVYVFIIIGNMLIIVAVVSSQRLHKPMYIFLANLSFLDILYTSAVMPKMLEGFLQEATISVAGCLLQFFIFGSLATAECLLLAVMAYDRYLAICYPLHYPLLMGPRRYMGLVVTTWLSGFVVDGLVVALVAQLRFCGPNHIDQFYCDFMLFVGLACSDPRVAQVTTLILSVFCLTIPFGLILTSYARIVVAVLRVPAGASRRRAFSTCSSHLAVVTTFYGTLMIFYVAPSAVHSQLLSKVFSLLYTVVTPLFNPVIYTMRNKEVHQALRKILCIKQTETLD
Summary of the method: as §1

[17] = target: T17, OR11G2 (Homo sapiens) (UniProt Q8NGC1)
T17 sequence (whole entry): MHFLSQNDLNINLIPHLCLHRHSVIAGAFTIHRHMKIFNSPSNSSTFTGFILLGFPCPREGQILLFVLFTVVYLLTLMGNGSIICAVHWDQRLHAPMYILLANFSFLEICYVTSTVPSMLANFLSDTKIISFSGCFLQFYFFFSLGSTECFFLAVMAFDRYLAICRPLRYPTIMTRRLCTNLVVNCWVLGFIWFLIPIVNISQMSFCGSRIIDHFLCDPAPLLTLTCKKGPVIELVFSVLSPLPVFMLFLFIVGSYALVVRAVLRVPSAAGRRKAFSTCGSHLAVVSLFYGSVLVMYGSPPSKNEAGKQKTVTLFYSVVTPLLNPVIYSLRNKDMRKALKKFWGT
Summary of the method: as §1

[18] = target: T18, OR11H1 (Homo sapiens) (UniProt Q8NG94)
T18 sequence (whole entry): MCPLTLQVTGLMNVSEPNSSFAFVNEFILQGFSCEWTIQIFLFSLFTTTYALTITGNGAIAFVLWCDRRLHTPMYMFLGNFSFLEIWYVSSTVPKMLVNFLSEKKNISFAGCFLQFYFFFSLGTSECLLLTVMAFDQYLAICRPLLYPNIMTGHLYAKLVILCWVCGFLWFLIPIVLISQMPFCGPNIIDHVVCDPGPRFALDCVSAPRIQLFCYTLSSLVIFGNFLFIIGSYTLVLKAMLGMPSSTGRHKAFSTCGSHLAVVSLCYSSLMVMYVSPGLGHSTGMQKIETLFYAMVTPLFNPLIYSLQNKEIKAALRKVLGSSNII
Summary of the method: as §1

Measured: odorant receptor agonist call;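 further: active if original authors judged signal statistically different from baseline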

CCC1OC(C)=C(O)C1=O (stereo not drawn)
inactive: [1] | [2] | [3] | [4] | [5] | [6] | [7] | [8] | [9] | [10] | [11] | [12] | [13] | [14] | [15] | [16] | [17] | [18]
